Source: publication PMC4650587 (Cell Research, 2014)
“Also recorded” adds a separate entry of the source. Read-outs that look alike come from different tables or passages of the source.

Assays:
human α1β2γ1 AMPK [1] = biological target: human α1β2γ1 AMPK (Homo sapiens, UniProt P54619); format: biochemical
[2] = tested on: AID-αRIM / core AMPK(α1[395-550]-β2[187-272]-γ1); experiment: AlphaScreen interaction between biotinylated core AMPK and His6GST-AID-αRIM; format: binding, human; conditions: wild-type AID-αRIM; AMP 0.2 mM, ATP 1 mM
Outline: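 Two-protein AlphaScreen pairing 100 nM His6-tagged protein on nickel acceptor beads with 100 nM biotin-tagged protein on streptavidin donor beads. Biotinylated core AMPK (α1[395-550]-β2[187-272]-γ1) was an avitag fusion biotinylated in E. coli by co-expressed BirA with 40 μM biotin. Reactions ran in 50 mM MOPS pH 7.4, 50 mM NaF, 50 mM CHAPS, 0.1 mg/ml BSA, 0.2 mM AMP, 1 mM ATP.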

rat liver AMPK = conditions: cited from earlier work
[3] = biological target: CBM-KD interaction of AMPK; experiment: AlphaScreen interaction between isolated biotin-CBM and His6-KD in trans; format: binding, human
Outline: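 Biotin-CBM (β2[75-163] avitag, biotinylated in vivo) was split in two. One half was phosphorylated in trans by CaMKKβ-phosphorylated His6-KD (CBM:KD 50:1, 4 h, RT), then freed of KD by Ni column and size exclusion. 100 nM biotin-CBM on streptavidin donor beads was paired with 100 nM His6-KD on Ni acceptor beads. Buffer: 50 mM MOPS pH 7.4, 50 mM NaF, 50 mM CHAPS, 0.1 mg/ml BSA.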

holo-AMPK = experiment: AlphaScreen CBM-KD interaction in holo-AMPK; format: binding, human; conditions: glycogen 0.5 mg/ml, cyclodextrin 2 mM
[4] = tested on: recombinant, E. coli-expressed AMPK; conditions: cited from earlier work
AMPK = conditions: cited from earlier work
human α1β2γ1 AMPK [5] = experiment: Radioactive kinase assay; format: biochemical; conditions: phosphorylated AMPK; 1 mg/ml glycogen
[6] = biological target: T1, AMPK γ1(24-327), γ-subunit of the crystallised holo-AMPK (human, UniProt P54619 24-327); experiment: crystal structure
T1 sequence (P54619 24-327): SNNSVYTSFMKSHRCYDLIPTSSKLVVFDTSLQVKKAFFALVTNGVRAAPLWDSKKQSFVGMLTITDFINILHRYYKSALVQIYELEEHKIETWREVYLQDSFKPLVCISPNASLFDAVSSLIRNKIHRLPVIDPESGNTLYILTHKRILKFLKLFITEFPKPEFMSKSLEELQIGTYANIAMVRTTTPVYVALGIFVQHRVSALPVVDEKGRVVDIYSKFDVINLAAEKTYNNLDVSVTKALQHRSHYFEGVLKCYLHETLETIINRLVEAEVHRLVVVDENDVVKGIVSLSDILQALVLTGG

[7] = biological target: T1, AMPK γ1(24-327), γ-subunit of the …; experiment: crystal structure; remark: listed apart in the source

Sequence of human α1β2γ1 AMPK (Homo sapiens, UniProt P54619) (P54619 24-327, one chain of several): as the sequence (P54619 24-327) above
Sequence of human α1β2γ1 AMPK (Homo sapiens, UniProt P54619) (Q13131 20-559 partner, one chain of several): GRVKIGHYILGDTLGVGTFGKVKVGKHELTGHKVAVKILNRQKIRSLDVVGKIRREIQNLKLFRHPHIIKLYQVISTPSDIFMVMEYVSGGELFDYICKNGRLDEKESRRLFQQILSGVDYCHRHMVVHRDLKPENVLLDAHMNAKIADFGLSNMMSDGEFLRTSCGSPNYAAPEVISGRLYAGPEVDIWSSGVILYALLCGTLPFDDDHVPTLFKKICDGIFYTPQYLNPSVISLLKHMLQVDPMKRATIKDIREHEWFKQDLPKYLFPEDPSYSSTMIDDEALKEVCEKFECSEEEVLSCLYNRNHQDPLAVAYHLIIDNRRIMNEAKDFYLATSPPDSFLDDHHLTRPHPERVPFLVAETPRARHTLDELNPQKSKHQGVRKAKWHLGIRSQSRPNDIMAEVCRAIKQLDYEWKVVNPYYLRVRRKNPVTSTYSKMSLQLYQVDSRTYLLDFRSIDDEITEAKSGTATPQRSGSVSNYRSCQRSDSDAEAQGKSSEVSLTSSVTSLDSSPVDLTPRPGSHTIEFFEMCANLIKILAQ

In the case of `Nc1ncnc2c1ncn2[C@@H]1O[C@H](COP(=O)(O)OP(=O)(O)OP(=O)(O)O)[C@@H](O)[C@H]1O` [ATP], the “change of luminescence signal, α-γ tagged AMPK” value (human α1β2γ1 AMPK [1]; 1 mM ATP) is reported as “decreased the signal by a factor of two” and the “effect on AID-αRIM / core AMPK interaction signal” value [2] is reported as “decreased”.

In the case of `OC[C@H]1O[C@@H]2O[C@H]3[C@H](O)[C@@H](O)[C@@H](O[C@H]4[C@H](O)[C@@H](O)[C@@H](O[C@H]5[C@H](O)[C@@H](O)[C@@H](O[C@H]6[C@H](O)[C@@H](O)[C@@H](O[C@H]7[C@H](O)[C@@H](O)[C@@H](O[C@H]8[C@H](O)[C@@H](O)[C@@H](O[C@H]1[C@H](O)[C@H]2O)O[C@@H]8CO)O[C@@H]7CO)O[C@@H]6CO)O[C@@H]5CO)O[C@@H]4CO)O[C@@H]3CO` [cyclodextrin, β-cyclodextrin hydrate], the “effect on activity of immunoprecipitated native rat liver AMPK” value (rat liver AMPK) is listed as “more substantially inhibit”, the “effect on CBM-KD interaction signal” value ([3]; non-phosphorylated CBM, cyclodextrin 2 mM) is listed as “greatly reduced the interaction; also recorded: strongly reduced the interaction” and the “effect on CBM-KD interaction signal” value ([3]; phosphorylated CBM, cyclodextrin 2 mM) is listed as “mildly; also recorded: only weakly reduced the interaction”. For the same molecule, the “effect on AlphaScreen signal of holo-AMPK (CBM-KD)” value (“effect on AlphaScreen signal” below) (holo-AMPK; phosphorylated AMPK) was “smaller decrease” and the “effect on catalytic activity of recombinant AMPK” value [4] was “mildly inhibit”.

For `Nc1ncnc2c1ncn2[C@@H]1O[C@H](COP(=O)(O)O)[C@@H](O)[C@H]1O` [AMP], the “change of luminescence signal, α-γ tagged AMPK” value (human α1β2γ1 AMPK [1]; 2 μM AMP) was “doubled the luminescence signal” and the “effect on AID-αRIM / core AMPK interaction signal” value [2] was “increased”.

For `N#Cc1c(O)c2c(-c3ccc(-c4ccccc4O)cc3)csc2[nH]c1=O` [A769662], the “effect on kinase activity” value (AMPK) is listed as “increase kinase activity”.

For `Cc1ccc(Oc2nc3cc(-c4ccc5c(ccn5C)c4)c(Cl)cc3[nH]2)cc1C(=O)O` [compound 991], the “effect on kinase activity” value (AMPK) is listed as “increase kinase activity”.

In the case of glycogen, the “effect on activity of immunoprecipitated native rat liver AMPK” value (rat liver AMPK) is given as “more substantially inhibit”, the “effect on activity of purified rat liver AMPK” value (rat liver AMPK; purified rat liver AMPK) is given as “did not detect an effect” and the “effect on CBM-KD interaction signal” value ([3]; phosphorylated and non-phosphorylated CBM, glycogen 0.5 mg/ml) is given as “almost abolished this interaction”. For the same molecule, the “effect on AMPK catalytic activity” value (human α1β2γ1 AMPK [5]) was “failed to detect an effect”, the “effect on AlphaScreen signal” value (holo-AMPK; non-phosphorylated AMPK) was “significant (P < 0.01) signal decrease” and the “effect on AlphaScreen signal” value (holo-AMPK; phosphorylated AMPK) was “smaller decrease”. For the same molecule, the “effect on catalytic activity of recombinant AMPK” value [4] was “mildly inhibit”.

B1: phosphorylated AMPK β2(76-272), β-subunit of the crystallised phosphorylated holo-AMPK (domain or fragment)
chain: ARPTVIRWSEGGKEVFISGSFNNWSTKIPLIKSHNDFVAILDLPEGEHQYKFFVDGQWVHDPSEPVVTSQLGTINNLIHVKKSDFEVFDALKLDSMESSETSCRDLSSSPPGPYGQEMYAFRSEERFKSPPILPPHLLQVILNKDTNISCDPALLPEPNHVMLNHLYALSIKDSVMVLSATHRYKKKYVTTLLYKPI
modifications: phosphoserine at 108 (autophosphorylated)
B1: binds [6].

B2: non-phosphorylated AMPK β2(76-272), β-subunit of the crystallised non-phosphorylated holo-AMPK (domain or fragment)
chain: ARPTVIRWSEGGKEVFISGSFNNWSTKIPLIKSHNDFVAILDLPEGEHQYKFFVDGQWVHDPSEPVVTSQLGTINNLIHVKKSDFEVFDALKLDSMESSETSCRDLSSSPPGPYGQEMYAFRSEERFKSPPILPPHLLQVILNKDTNISCDPALLPEPNHVMLNHLYALSIKDSVMVLSATHRYKKKYVTTLLYKPI
B2: binds [7].
